Source: ChEMBL document CHEMBL1671666, “Anti-human immunodeficiency virus activity, cross-resistance, cytotoxicity, and intracellular pharmacology of the 3'-azido-2',3'-dideoxypurine nucleosides” (Antimicrob Agents Chemother, 2009)
Structures can show the parent of a compound that is named as a salt.

Legend:
[1] = biological target: Human immunodeficiency virus type 1 reverse transcriptase (Human immunodeficiency virus 1) (UniProt Q72547); test: Ratio of Kpol to Kd for HIV1 reverse transcriptase
How it was run: (§1)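 Pre-steady-state rapid quench with purified WT HIV-1 RT. Quenched with 0.5 M EDTA between 10 ms and 30 min. Products resolved on 7 M urea-16% polyacrylamide gels. Gives kpol and Kd; selectivity = (kpol/Kd)dNTP/(kpol/Kd)NRTI-TP. At least three independent experiments, mean ± SD.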

[2] = biological target: Human immunodeficiency virus type 1 reverse transcriptase (Human immunodeficiency virus 1, UniProt Q72547); test: Binding affinity to HIV1 reverse transcriptase; how it was run: as §1
[3] = biological target: Human immunodeficiency virus type 1 reverse transcriptase (Human immunodeficiency virus 1) (UniProt Q72547); test: Selectivity, ratio of Kpol to Kd for dATP to Kpol to Kd for compound at HIV1 reverse transcriptase; how it was run: as §1
[4] = biological target: Human immunodeficiency virus type 1 reverse transcriptase (Human immunodeficiency virus 1) (UniProt Q72547); test: Activity at HIV1 reverse transcriptase measured after 30 mins; how it was run: as §1
[5] = Half life in PHA-stimulated human PBMC after 12 hrs by LC-MS analysis; format: ADME, cell-based
[6] = biological target: Human immunodeficiency virus type 1 reverse transcriptase (Human immunodeficiency virus 1) (UniProt Q72547); test: Selectivity, ratio of Kpol to Kd for dGTP to Kpol to Kd for compound at HIV1 reverse transcriptase; how it was run: as §1
PBMC = test: Drug level in PHA-stimulated human PBMC measured per 10^6 cells at 10 uM after 12 hrs by LC-MS analysis; format: ADME, cell-based
How it was run: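 PHA-stimulated human PBMC (24-30 × 10⁶ cells) exposed to a range of nucleoside concentrations for 12 h at 37°C in 5% CO2. […] Triphosphate reported in pmol/10⁶ cells. At least three experiments, mean ± SD.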

[7] = biological target: Human immunodeficiency virus type 1 reverse transcriptase (Human immunodeficiency virus 1) (UniProt Q72547); test: Selectivity, ratio of Kpol to Kd for TTP to Kpol to Kd for compound at HIV1 reverse transcriptase; how it was run: as §1
[8] = biological target: Human immunodeficiency virus type 1 reverse transcriptase (Human immunodeficiency virus 1) (UniProt Q72547); test: Selectivity, ratio of Kpol to Kd for dCTP to Kpol to Kd for compound at HIV1 reverse transcriptase; how it was run: as §1
[9] = tested on: Human immunodeficiency virus 1; test: Antiviral activity against HIV1 infected in human HeLa P4/R5 cells assessed as inhibition of viral replication; format: functional, organism-based; details: Human immunodeficiency virus 1, HeLa
How it was run: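 Single-cycle assay in P4/R5 HeLa cells carrying an HIV LTR-driven, Tat-activated β-galactosidase gene. Cells kept in phenol red-free DMEM with 10% FBS and 0.5 μg/ml puromycin. Virus stock titred on these cells by threefold endpoint dilution (Reed-Muench). At least three independent experiments.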

[10] = tested on: Human immunodeficiency virus 1; test: Antiviral activity against HIV1 infected in human MT2 cells assessed as inhibition of viral replication; format: functional, organism-based; details: Human immunodeficiency virus 1, MT2
[11] = tested on: Human immunodeficiency virus 1; test: Antiviral activity against HIV1 infected in human PBMC assessed as inhibition of viral replication; format: functional, organism-based
How it was run: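 PBMC from healthy seronegative donors, isolated on a Ficoll-Hypaque gradient and stimulated with PHA for 2-3 days before infection. At least three independent experiments.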

SMILES | Ratio [1] | Kd [2] | Activity [4] | further results
C[C@H](Cn1cnc2c(N)ncnc21)OCP(=O)(O)OP(=O)(O)OP(=O)(O)O | 1.4 µM⁻¹ s⁻¹ | 4.3 µM | 6.2 s⁻¹ | Selectivity ratio [3]: 5.3
[N-]=[N+]=N[C@H]1C[C@H](n2cnc3c(N)ncnc32)O[C@@H]1COP(=O)(O)OP(=O)(O)OP(=O)(O)O | 10.2 µM⁻¹ s⁻¹ | 2.3 µM | 23.2 s⁻¹ | Selectivity ratio [3]: 0.7
Nc1ncnc2c1ncn2[C@H]1C[C@H](O)[C@@H](COP(=O)(O)OP(=O)(O)OP(=O)(O)O)O1 | 7.6 µM⁻¹ s⁻¹ | 3.2 µM | 24.4 s⁻¹ | 
[N-]=[N+]=N[C@H]1C[C@H](n2cnc3c(=O)[nH]c(N)nc32)O[C@@H]1CO |  |  |  | Drug uptake (PBMC): 0.2 pmol
Nc1nc(=O)c2ncn([C@H]3C=C[C@@H](COP(=O)(O)OP(=O)(O)OP(=O)(O)O)C3)c2[nH]1 (single isomer, unassigned) [CARBOVIR 5'-TRIPHOSPHATE, (-)-] | 0.16 µM⁻¹ s⁻¹ | 4 µM | 0.6 s⁻¹ | Selectivity ratio [6]: 11.2
Nc1nc(NC2CC2)c2ncn([C@H]3C=C[C@@H](CO)C3)c2n1 [ABACAVIR SULFATE] |  |  |  | IC50 [9]: 6.2 µM; IC50 [10]: 4.8 µM; IC50 [11]: 0.91 µM
Nc1ncnc2c1ncn2[C@H]1CC[C@@H](COP(=O)(O)OP(=O)(O)OP(=O)(O)O)O1 [DDA-TRIPHOSPHATE] | 1 µM⁻¹ s⁻¹ | 5.3 µM | 5.4 s⁻¹ | Selectivity ratio [3]: 7.5

Second part, led by results:

Ratio [1] | Kd [2] | Activity [4] | SMILES | further results
1.7 µM⁻¹ s⁻¹ | 2.8 µM | 4.8 s⁻¹ | [N-]=[N+]=N[C@H]1C[C@H](n2cnc3c(=O)[nH]c(N)nc32)O[C@@H]1COP(=O)(O)OP(=O)(O)OP(=O)(O)O | half-life [5]: 8.9 h; Selectivity ratio [6]: 1.1
4.4 µM⁻¹ s⁻¹ |  | 8.8 s⁻¹ | Cc1cn([C@H]2C[C@H](N=[N+]=[N-])[C@@H](COP(=O)(O)OP(=O)(O)OP(=O)(O)O)O2)c(=O)[nH]c1=O | Selectivity ratio [7]: 1
0.06 µM⁻¹ s⁻¹ |  | 0.023 s⁻¹ | Nc1ccn([C@@H]2CS[C@H](COP(=O)(O)OP(=O)(O)OP(=O)(O)O)O2)c(=O)n1 | Selectivity ratio [8]: 17.8
1.1 µM⁻¹ s⁻¹ |  | 1.2 s⁻¹ | Nc1ccn([C@H]2C[C@H](O)[C@@H](COP(=O)(O)OP(=O)(O)OP(=O)(O)O)O2)c(=O)n1 | 
